Data set [1] has as its target Protein arginine N-methyltransferase 5 (Homo sapiens) (UniProt O14744). The data set can be described thus: Inhibition of PRMT5 in TGFbeta1-stimulated human HS578T cells assessed as decrease in H4R3me2s protein expression at 500 nM for 4 days by immunoblot analysis. The data set is classed as cell-based. The following applies: Hs-578T, time 4.0 day. Summed up:
(§1)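 Immunoblots of A549 or HS578T cells given or not given 10 nM TGFβ1 for 2 days and 500 nM inhibitor for 4 days. Probes were histone methylarginine marks and EMT-related proteins.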

The target is the same in data set [2]. The data set can be described thus: Inhibition of PRMT5 in TGFbeta1-stimulated human HS578T cells assessed as decrease in H3R2me2s protein expression at 500 nM for 4 days by immunoblot analysis. The data set is classed as cell-based. The following applies: Hs-578T, time 4.0 day. In outline: as §1
Data set [3] shares this target. The experiment in a line: Inhibition of PRMT5 in TGFbeta1-stimulated human HS578T cells assessed as decrease in H3R2me1 protein expression at 500 nM for 4 days by immunoblot analysis. In kind it is cell-based. The following applies: Hs-578T, time 4.0 day. Summed up:
as §1

The target is the same in data set [4]. The data set can be described thus: Inhibition of PRMT5 in TGFbeta1-stimulated human A549 cells assessed as increase in snail protein expression at 500 nM for 4 days by immunoblot analysis. In kind it is cell-based. The following applies: time 4.0 day. Summed up:
as §1

For data set [5] the target is unchanged. The data set can be described thus: Inhibition of PRMT5 in TGFbeta1-stimulated human A549 cells assessed as increase in vimentin protein expression at 500 nM for 4 days by immunoblot analysis. The following applies: time 4.0 day. The data set is classed as cell-based. In outline:
as §1

Data set [6] has the same target. The data set can be described thus: Inhibition of PRMT5 in TGFbeta1-stimulated human A549 cells assessed as decrease in decrease in E-cadherin protein expression at 500 nM for 4 days by immunoblot analysis. The data set is classed as cell-based. The following applies: time 4.0 day. In outline:
as §1

Data set [7] has the same target. The data set can be described thus: Inhibition of PRMT5 in TGFbeta1-stimulated human A549 cells assessed as decrease in H4R3me2s protein expression at 500 nM for 4 days by immunoblot analysis. In kind it is cell-based. The following applies: time 4.0 day. Summed up:
as §1

The target is the same in data set [8]. The data set can be described thus: Inhibition of PRMT5 in TGFbeta1-stimulated human A549 cells assessed as decrease in H3R2me2s protein expression at 500 nM for 4 days by immunoblot analysis. The data set is classed as cell-based. The following applies: time 4.0 day. Summed up: as §1
For data set [9] the target is unchanged. The experiment in a line: Inhibition of PRMT5 in TGFbeta1-stimulated human A549 cells assessed as decrease in H3R2me1 protein expression at 500 nM for 4 days by immunoblot analysis. In kind it is cell-based. The following applies: time 4.0 day. Summed up: as §1
The test system of data set [10] is A549. The data set can be described thus: Anticancer activity against human A549 cells assessed as decrease in cell invasion at 500 nM for 4 days by crystal violet staining based matrigel assay. The data set is classed as functional. The following applies: time 4.0 day. Summed up:
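A549 cells were exposed to 500 nM for 0 or 4 days, then run in a Matrigel invasion assay through 8 μm porous polycarbonate membranes. Crystal violet-stained invaded cells on the underside were imaged by phase-contrast at 20X and quantified. Three independent experiments, mean ± S.E.M., one-way ANOVA.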

Data set [11] has as its target Protein arginine N-methyltransferase 5 (Homo sapiens) (UniProt O14744). The experiment in a line: Inhibition of PRMT5 in human A549 cells assessed as decrease in SmD3 methylation at 0.01 to 5 uM for 4 days by immunoblot analysis. The data set is classed as cell-based. The following applies: dose 0.01-5 µM, time 4.0 day. In outline: (§2)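 A549 cells were exposed to 0, 10 nM, 100 nM, 500 nM, 1 μM or 5 μM for 4 days. Lysates were blotted for SYM10 (methylated SmD3) and GAPDH. Extracted histones were blotted for H4R3me2s and H3, with DB71 staining of the histones.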

For data set [12] the target is unchanged. The experiment in a line: Inhibition of PRMT5 in human A549 cells assessed as decrease in histone […] methylation at 0.01 to 5 uM for 4 days by immunoblot analysis. The data set is classed as cell-based. The following applies: dose 0.01-5 µM, time 4.0 day. Summed up:
as §2

Data set [13] deals with A549. The data set can be described thus: Cytotoxicity against human A549 cells assessed as decrease in cell viability at 500 nM for 4 days by microscopic analysis. In kind it is functional, cell-based. The following applies: time 4.0 day.
In another data set the test system is IMR-90. The data set can be described thus: Cytotoxicity against human IMR-90 cells assessed as effect on cell viability at 500 nM for 4 days by microscopic analysis. The data set is classed as toxicity, cell-based. The following applies: imr-90, 96 h, 0.5 µM, time 4 day.
The target in data set [14] is Protein arginine N-methyltransferase 5 (Homo sapiens) (UniProt O14744). The data set can be described thus: Inhibition of PRMT5 in human IMR-90 cells assessed as effect on SmD3 methylation for 4 days by immunoblot analysis. In kind it is cell-based. The following applies: time 4.0 day.
Data set [15] has the same target. The experiment in a line: Inhibition of PRMT5 in human IMR-90 cells assessed as effect on histone […] methylation for 4 days by immunoblot analysis. In kind it is cell-based. The following applies: time 4.0 day.
In data set [16] the test system is A549. The data set can be described thus: Anticancer activity in human A549 cells assessed as TGFbeta1-induced cell morphology change for 4 days by microscopic analysis. The data set is classed as functional, cell-based. The following applies: dose 500.0 nM, time 4.0 day. In outline: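 A549 cells were given or not given 500 nM for 4 days and 10 nM TGFβ1 for 2 days. Cell morphology was imaged by microscopy, with inserts at higher magnification.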

The subject of data set [17] is A549. The data set can be described thus: Anticancer activity against human A549 cells assessed as decrease in TGFbeta1-induced cell invasion at 500 nM for 4 days by crystal violet staining based matrigel assay. The data set is classed as functional. The following applies: time 4.0 day. Summed up:
(§3)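 Matrigel invasion through 8 μm pores in A549, SK-MES-1 or HS578T cells, with or without 500 nM inhibitor for 4 days and with or without 10 nM TGFβ1 for 2 days. Invaded cells on the membrane underside were stained with crystal violet, imaged by phase-contrast at 20X and counted. Mean ± S.E.M. of three independent experiments; one-way ANOVA.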

A further data set has as its system NCI-H460. The data set can be described thus: Anticancer activity against human NCI-H460 cells assessed as decrease in TGFbeta1-induced cell invasion at 500 nM for 4 days by crystal violet staining based matrigel assay. The data set is classed as functional. The following applies: time 4.0 day.
The subject of another data set is SK-MES-1. The data set can be described thus: Anticancer activity against human SK-MES-1 cells assessed as decrease in TGFbeta1-induced cell invasion at 500 nM for 4 days by crystal violet staining based matrigel assay. The data set is classed as functional. The following applies: time 4.0 day. In outline:
as §3

The subject of the next data set is NCI-H1339. The data set can be described thus: Anticancer activity against human NCI-H1339 cells assessed as decrease in TGFbeta1-induced cell invasion at 500 nM for 4 days by crystal violet staining based matrigel assay. The data set is classed as functional. The following applies: time 4.0 day.
A further data set relates to Hs-578T. The data set can be described thus: Anticancer activity against human Hs-578T cells assessed as decrease in TGFbeta1-induced cell invasion at 500 nM for 4 days by crystal violet staining based matrigel assay. The following applies: time 4.0 day. In kind it is functional. Summed up: as §3
For data set [18], the system named is A549. The data set can be described thus: Anticancer activity against human A549 cells assessed as decrease in cell migration at 500 nM for 4 days by crystal violet staining based matrigel assay. The data set is classed as functional. The following applies: time 4.0 day.

Structures are written as SMILES. The source made the active and inactive calls. No cut-off for these calls is given here.

Chain of Protein arginine N-methyltransferase 5 (Homo sapiens) (O14744 whole entry): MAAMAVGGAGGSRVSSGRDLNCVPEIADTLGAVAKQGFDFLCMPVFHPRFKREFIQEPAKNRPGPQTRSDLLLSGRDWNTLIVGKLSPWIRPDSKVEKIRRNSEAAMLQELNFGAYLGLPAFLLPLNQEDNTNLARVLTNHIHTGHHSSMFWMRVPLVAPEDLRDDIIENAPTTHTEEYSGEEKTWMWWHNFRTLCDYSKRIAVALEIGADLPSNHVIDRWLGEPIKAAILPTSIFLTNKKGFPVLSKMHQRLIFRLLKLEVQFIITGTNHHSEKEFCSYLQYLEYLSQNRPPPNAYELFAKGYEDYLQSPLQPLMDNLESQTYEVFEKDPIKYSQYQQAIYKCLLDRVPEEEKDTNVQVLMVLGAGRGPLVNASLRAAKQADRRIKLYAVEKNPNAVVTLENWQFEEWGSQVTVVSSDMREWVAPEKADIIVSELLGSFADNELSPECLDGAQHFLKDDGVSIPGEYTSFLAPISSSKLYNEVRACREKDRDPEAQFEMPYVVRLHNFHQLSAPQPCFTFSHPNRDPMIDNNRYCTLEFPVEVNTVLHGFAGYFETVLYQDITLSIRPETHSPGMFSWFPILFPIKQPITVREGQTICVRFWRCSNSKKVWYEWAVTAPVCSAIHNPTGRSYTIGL

For `O=C(NC[C@H](O)CN1CCc2ccccc2C1)c1ccnc(NC2CCC2)c1`, the inhibition result in data set [1], in data set [2], in data set [3], in data set [4], in [5] and in [6] was “Active” in each case. For the same compound, the inhibition entry (in data set [7]; in [8]; in data set [9]; with A549 [10]; in data set [11]; in [12]) was “Active” throughout. For the same compound, the inhibition entry in the data set with A549 [13], with A549 [17], with NCI-H460, in the data set on SK-MES-1, in the data set with NCI-H1339 and in the data set on Hs-578T was “Active” in each case. Further, in the data set with A549 [18], the inhibition entry is “Active”. In addition, the Activity result in the data set on IMR-90 was “Non-Toxic”. The inhibition result in data set [14] and in data set [15] was “inactive” throughout. Besides, in the data set with A549 [16], the result was Active.

The values are drawn from ChEMBL document CHEMBL5712076, “A TGFβ-PRMT5-MEP50 axis regulates cancer cell invasion through histone H3 and H4 arginine methylation coupled transcriptional activation and repression” (Oncogene, 2017).
